Activity calls are given as the source filed them. No cut-off for these calls is given here.
Key:
Type in all cases: cell-based
[1] = molecular target: 4-trimethylaminobutyraldehyde dehydrogenase (Homo sapiens) (UniProt P49189); experiment: Inhibition of ALDH9A1 in human HEK293 cells at 250 nM in presence of ABP MT16-205 by Competitive pulldown based immunoblotting analysis
Method in brief: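 Lysates AzTB-clicked, streptavidin bead pulldown (2 h RT), boiled elution, SDS-PAGE. Target detected by immunoblot: 3% BSA/TBS-T block, primary antibody 1.5 h RT or overnight at 4 °C, HRP secondary, chemiluminescence.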

[2] = molecular target: Ubiquitin carboxyl-terminal hydrolase isozyme L1 (Homo sapiens) (UniProt P09936); experiment: Binding affinity to UCHL1 in human HEK293 cells at 130 to 500 nM in presence of ABP MT16-205 by LFQ-NanoLC-MS/MS analysis; details: dose 130-500 nM, DDE = dose-dependent effect
Method in brief: (§1)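 Competition format: HEK293 cells pre-treated 1 h with competitor or DMSO, then exposed to ABP MT16-205. Lysis in PBS/Triton/SDS buffer, AzRB click ligation, NeutrAvidin pulldown, on-bead TCEP/chloroacetamide treatment and overnight tryptic digestion. Label-free LC-MS/MS; two-sample t-test versus control (n=3, permutation FDR 0.01, S0=1).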

[3] = molecular target: T1, Aldehyde dehydrogenase, mitochondrial (Homo sapiens) (UniProt P05091); experiment: Binding affinity to ALDH2 in human HEK293 cells at 130 to 500 nM in presence of ABP MT16-205 by LFQ-NanoLC-MS/MS analysis; details: dose 130-500 nM, DDE = dose-dependent effect; method in brief: as §1
T1 sequence (whole entry): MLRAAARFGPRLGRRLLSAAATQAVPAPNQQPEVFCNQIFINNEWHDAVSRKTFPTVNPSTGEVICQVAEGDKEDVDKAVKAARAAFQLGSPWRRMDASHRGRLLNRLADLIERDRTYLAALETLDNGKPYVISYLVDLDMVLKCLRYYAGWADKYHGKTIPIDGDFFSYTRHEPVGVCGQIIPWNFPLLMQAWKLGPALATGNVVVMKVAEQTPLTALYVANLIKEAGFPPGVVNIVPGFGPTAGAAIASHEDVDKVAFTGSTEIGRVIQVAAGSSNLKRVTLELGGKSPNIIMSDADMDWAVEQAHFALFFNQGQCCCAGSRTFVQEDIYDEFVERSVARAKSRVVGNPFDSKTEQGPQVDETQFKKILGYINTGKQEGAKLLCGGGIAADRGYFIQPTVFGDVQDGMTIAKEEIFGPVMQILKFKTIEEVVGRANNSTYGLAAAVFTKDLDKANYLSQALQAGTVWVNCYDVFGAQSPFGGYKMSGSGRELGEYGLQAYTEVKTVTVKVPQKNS

[4] = molecular target: T2, Glutamine amidotransferase-like class 1 domain-containing protein 3, mitochondrial (Homo sapiens) (UniProt P0DPI2); experiment: Binding affinity to GATD3A in human HEK293 cells assessed as fold change at 130 nM incubated for 3 to 6 hrs by LFQ-chemical proteomics analysis; details: time 3-6 hrs
T2 sequence (whole entry): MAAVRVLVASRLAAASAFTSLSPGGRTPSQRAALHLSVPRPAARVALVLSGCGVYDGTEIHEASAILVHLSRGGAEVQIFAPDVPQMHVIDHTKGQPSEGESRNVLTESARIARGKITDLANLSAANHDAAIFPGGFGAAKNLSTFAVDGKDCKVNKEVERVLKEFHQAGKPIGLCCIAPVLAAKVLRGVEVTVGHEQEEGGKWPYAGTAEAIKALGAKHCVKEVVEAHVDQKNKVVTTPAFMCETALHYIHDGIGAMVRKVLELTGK
Method in brief: (§2)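 HEK293 cells exposed to alkyne ABP or DMSO for 3, 6 or 18 h, washed, lysed in PBS/1% Triton X-100/0.1% SDS. Lysates (400 µg, biological triplicates) CuAAC-ligated to AzRB (100 µM, CuSO4 1 mM, TCEP 1 mM, TBTA 100 µM, 1 h RT). NeutrAvidin enrichment, on-bead TCEP/CAA reduction-alkylation, overnight trypsin digest at 37 °C, LC-MS/MS label-free quantification. Two-sample t-test against DMSO (n=3, permutation FDR 0.01, S0=1).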

[5] = molecular target: 4-trimethylaminobutyraldehyde dehydrogenase (Homo sapiens) (UniProt P49189); experiment: Binding affinity to ALDH9A1 in human HEK293 cells assessed as fold change at 130 nM incubated for 3 to 6 hrs by LFQ-chemical proteomics analysis; details: time 3-6 hrs; method in brief: as §2
[6] = molecular target: Ubiquitin carboxyl-terminal hydrolase isozyme L1 (Homo sapiens) (UniProt P09936); experiment: Binding affinity to UCHL1 in human HEK293 cells at 31 nM by TAMRA labelled pulldown based immunoblotting analysis
Method in brief: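 HEK293 cells treated with ABP; lysate (150 µg) CuAAC-ligated to AzTB, precipitated, resuspended. 100 µg incubated with streptavidin magnetic beads 2 h RT, washed with 0.2% SDS/PBS, eluted by boiling 10 min at 95 °C. Eluates run on SDS-PAGE and read by TAMRA in-gel fluorescence or by immunoblot on nitrocellulose with HRP chemiluminescence.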

HEK293 = experiment: Binding affinity to ALDH in human HEK293 cells assessed as fold change at 30 nM incubated for 3 to 18 hrs by LFQ-chemical proteomics analysis; details: time 3-18 hrs; method in brief: as §2
[7] = molecular target: Aldehyde dehydrogenase family 3 member A2 (Homo sapiens) (UniProt P51648); experiment: Binding affinity to ALDH3A2 in human HEK293 cells assessed as fold change at 130 nM incubated for 3 to 6 hrs by LFQ-chemical proteomics analysis; details: time 3-6 hrs; method in brief: as §2
[8] = molecular target: Ubiquitin carboxyl-terminal hydrolase isozyme L1 (Homo sapiens) (UniProt P09936); experiment: Inhibition of UCHL1 in human HEK293 cells assessed as reduction in UCHL1-Ub level using HA-Ub-VME as substrate at 0.001 to 30 uM incubated for 1 hr by immunoblotting analysis; details: dose 0.001-30 µM
Method in brief: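 Near-confluent HEK293 cells treated with compound in medium for 1 h at 37 °C, lysed in Tris/NP-40/CHAPS buffer with benzonase. Lysate (20 µg) reacted with HA-Ahx-Ahx-Ub-VME (0.5 µg) 15 min at room temperature, boiled 5 min at 95 °C in SDS loading buffer with BME, SDS-PAGE and immunoblot.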

[9] = molecular target: Ubiquitin carboxyl-terminal hydrolase isozyme L1 (Homo sapiens) (UniProt P09936); experiment: Binding affinity to UCHL1 in human HEK293 cells at 40 nM incubated for 3 hrs by In-gel fluorescence analysis
Method in brief: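 HEK293 cells given 10–2500 nM ABP for 3, 6 or 18 h. Lysates clicked to AzTB, mixed with Laemmli buffer at 0.31% v/v final BME for 5 min without boiling, resolved on 12% acrylamide gels, imaged by in-gel TAMRA fluorescence.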

[10] = molecular target: T2, Glutamine amidotransferase-like class 1 domain-containing protein 3, mitochondrial (Homo sapiens); experiment: Binding affinity to GATD3A in human HEK293 cells assessed as fold change at 30 nM incubated for 3 to 18 hrs by LFQ-chemical proteomics analysis; details: time 3-18 hrs; method in brief: as §2

Ubiquitin carboxyl-terminal hydrolase isozyme L1 (Homo sapiens), sequence (P09936 whole entry, looked up): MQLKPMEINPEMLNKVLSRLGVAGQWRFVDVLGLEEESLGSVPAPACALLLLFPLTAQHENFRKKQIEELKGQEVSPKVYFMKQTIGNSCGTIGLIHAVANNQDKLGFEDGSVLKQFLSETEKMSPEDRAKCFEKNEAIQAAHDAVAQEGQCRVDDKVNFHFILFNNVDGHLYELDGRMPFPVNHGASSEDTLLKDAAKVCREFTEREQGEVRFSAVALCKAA
4-trimethylaminobutyraldehyde dehydrogenase (Homo sapiens), sequence (P49189 whole entry): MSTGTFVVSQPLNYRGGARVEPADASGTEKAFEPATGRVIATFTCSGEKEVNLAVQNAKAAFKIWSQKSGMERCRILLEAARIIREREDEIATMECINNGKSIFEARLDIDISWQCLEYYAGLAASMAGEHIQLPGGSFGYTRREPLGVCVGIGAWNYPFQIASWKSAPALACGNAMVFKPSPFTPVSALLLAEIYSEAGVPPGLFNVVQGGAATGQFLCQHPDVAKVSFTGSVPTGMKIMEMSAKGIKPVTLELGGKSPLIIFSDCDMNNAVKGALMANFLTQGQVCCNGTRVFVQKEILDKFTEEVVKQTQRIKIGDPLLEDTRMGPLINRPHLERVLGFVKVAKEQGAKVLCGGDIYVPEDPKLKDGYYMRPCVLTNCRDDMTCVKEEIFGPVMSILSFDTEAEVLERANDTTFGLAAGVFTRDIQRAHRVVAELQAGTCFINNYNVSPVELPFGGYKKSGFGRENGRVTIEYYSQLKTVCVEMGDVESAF
Aldehyde dehydrogenase family 3 member A2 (Homo sapiens), sequence (P51648 whole entry): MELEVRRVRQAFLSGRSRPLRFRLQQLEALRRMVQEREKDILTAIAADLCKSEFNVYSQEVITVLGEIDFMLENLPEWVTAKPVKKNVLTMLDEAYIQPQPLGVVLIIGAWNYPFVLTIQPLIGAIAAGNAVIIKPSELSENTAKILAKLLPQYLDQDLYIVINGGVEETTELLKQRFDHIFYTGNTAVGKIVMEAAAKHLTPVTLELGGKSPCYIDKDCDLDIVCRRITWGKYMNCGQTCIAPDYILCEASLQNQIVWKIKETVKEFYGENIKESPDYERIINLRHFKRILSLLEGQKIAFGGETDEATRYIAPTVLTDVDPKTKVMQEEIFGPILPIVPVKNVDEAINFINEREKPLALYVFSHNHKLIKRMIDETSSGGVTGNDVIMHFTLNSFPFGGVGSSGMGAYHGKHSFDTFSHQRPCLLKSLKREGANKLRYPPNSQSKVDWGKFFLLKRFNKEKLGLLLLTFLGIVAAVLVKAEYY

| Structure (SMILES) | inhibition [1] | Activity [2] | Activity [3] | fold change (FC) [4] | fold change (FC) [5] | Activity [6] | fold change (FC) (HEK293) | fold change (FC) [7] | inhibition [8] | Activity [9] | fold change (FC) [10] |
| --- | --- | --- | --- | --- | --- | --- | --- | --- | --- | --- | --- |
| N#CN1CC[C@H](C(=O)Nc2ncc(-c3ccccc3)s2)C1 | Active | Dde | Dde | – | – | – | – | – | – | – | – |
| C#Cc1ccc(-c2cnc(NC(=O)[C@H]3CCN(C#N)C3)s2)cc1 | – | – | – | > 64 | > 64 | Active | > 16 | > 64 | Active | Active | > 16 |

Reference: ChEMBL document CHEMBL5107948, “Activity-based protein profiling reveals deubiquitinase and aldehyde dehydrogenase targets of a cyanopyrrolidine probe” (RSC Med Chem, 2021)
